≈ marks a conversion by molar mass, not a printed value.
Experiments:
[1] = target: T1, Peptide deformylase (Staphylococcus aureus) (UniProt P68826); assay: Inhibition of Staphylococcus aureus PDF using formyl-methionine-alanine-serine as substrate assessed as increase in NADH levels at 30 nM by microtiter ELISA
T1 sequence (whole entry): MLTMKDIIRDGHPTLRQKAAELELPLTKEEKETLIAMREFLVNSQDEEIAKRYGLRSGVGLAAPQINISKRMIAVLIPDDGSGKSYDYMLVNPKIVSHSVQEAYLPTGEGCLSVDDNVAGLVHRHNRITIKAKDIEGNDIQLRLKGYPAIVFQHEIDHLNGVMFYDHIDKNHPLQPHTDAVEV

Peptide deformylase = target: T2, Peptide deformylase (Staphylococcus aureus, UniProt P68826); assay: Inhibition of Staphylococcus aureus PDF using formyl-methionine-alanine-serine as substrate assessed as increase in NADH levels by microtiter ELISA
T2 sequence (P68826 whole entry): T1 sequence (whole entry)

[2] = target: T1, Peptide deformylase (Staphylococcus aureus); assay: Inhibition of Staphylococcus aureus PDF using formyl-methionine-alanine-serine as substrate assessed as increase in NADH levels at 10 nM by microtiter ELISA
[3] = target: T1, Peptide deformylase (Staphylococcus aureus); assay: Inhibition of Staphylococcus aureus PDF using formyl-methionine-alanine-serine as substrate assessed as increase in NADH levels at 100 nM by microtiter ELISA
Enterococcus faecium [4] = assay: Antibacterial activity against vancomycin-resistant Enterococcus faecium after 24 hrs by microdilution method; format: functional
Escherichia coli = assay: Antibacterial activity against Escherichia coli after 24 hrs by microdilution method; format: functional
Streptococcus pneumoniae [5] = assay: Antibacterial activity against Penicillin-resistant Streptococcus pneumoniae after 24 hrs by microdilution method; format: functional
Pseudomonas aeruginosa = assay: Antibacterial activity against Pseudomonas aeruginosa after 24 hrs by microdilution method; format: functional
Staphylococcus aureus [6] = assay: Antibacterial activity against methicillin-resistant Staphylococcus aureus after 24 hrs by microdilution method; format: functional
Enterococcus faecalis = assay: Antibacterial activity against vancomycin-resistant Enterococcus faecalis after 24 hrs by microdilution method; format: functional
[7] = Plasma clearance in iv/po dosed mouse by LC-MS/MS analysis; format: ADME, organism-based
Method in brief: (§1)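 Mice, n = 3–5 per group, given the compound intravenously and orally. Plasma pharmacokinetic parameters were derived: total plasma clearance, steady-state volume of distribution, apparent terminal elimination half-life, Tmax after oral dosing, and absolute oral bioavailability (%F).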

[8] = Tmax in iv/po dosed mouse plasma by LC-MS/MS analysis; format: ADME, organism-based; method in brief: as §1
Staphylococcus aureus [9] = assay: Antibacterial activity against methicillin-resistant Staphylococcus aureus infected in po dosed mouse model assessed as inhibition of systemic infection administered bid for 3 days; format: functional; conditions: 72 h
Method in brief: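 Normal mice (n = 6/group) given a systemic ip challenge with a standard MRSA strain at 2 × 10⁸ CFU per mouse. Oral treatment twice daily for 3 days. Survival was scored at day 7, and ED50 with 95% CI was derived by probit analysis.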

[10] = Apparent terminal half life in iv/po dosed mouse plasma by LC-MS/MS analysis; format: ADME, organism-based; conditions: read-out: betat1/2(app) (converted); method in brief: as §1
Streptococcus pneumoniae [11] = assay: Antibacterial activity against Penicillin-resistant Streptococcus pneumoniae yonsei 15 infected in po dosed immunosuppressed mouse model assessed as inhibition of pulmonary infection administered bid for 3 days; format: functional; conditions: yonsei 15, po, 72 h
Method in brief: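 Lung infection in immunosuppressed mice (n = 6/group) by intranasal inoculation with penicillin-resistant S. pneumoniae Yonsei15 at 1 × 10⁶ CFU per mouse. Treatment was oral, twice daily for 3 days. Day-7 survival was analysed by probit to give ED50 and 95% CI.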

[12] = Volume of distribution at steady state in iv/po dosed mouse plasma by LC-MS/MS analysis; format: ADME, organism-based; conditions: read-out: Vdss; method in brief: as §1
[13] = target: T1, Peptide deformylase (Staphylococcus aureus); assay: Inhibition of Staphylococcus aureus PDF using formyl-methionine-alanine-serine as substrate assessed as increase in NADH levels at 3 nM by microtiter ELISA
[14] = Apparent oral bioavailability in mouse plasma by LC-MS/MS analysis; format: ADME, organism-based; method in brief: as §1
Enterococcus faecium [15] = assay: Antibacterial activity against vancomycin-resistant Enterococcus faecium infected in po dosed immunosuppressed mouse model assessed as inhibition of systemic infection administered bid for 3 days; format: functional; conditions: 72 h
Method in brief: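 Immunosuppressed mice (n = 6/group) received a systemic ip infection with a standard vancomycin-resistant E. faecium strain at 1 × 10⁹ CFU per mouse. Dosing was oral, BID, for 3 days. ED50 and 95% CI came from probit analysis of day-7 survival.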

Structure (SMILES) | MIC (Enterococcus faecium [4]) | MIC (Escherichia coli) | MIC (Streptococcus pneumoniae [5]) | MIC (Pseudomonas aeruginosa) | MIC (Staphylococcus aureus [6]) | MIC (Enterococcus faecalis) | further results
CC(C)(C)[C@H](NC(=O)[C@H](CC1CCCC1)CN(O)C=O)C(=O)N1CCN(Cc2ccc3c(c2)OCO3)CC1 |  |  |  |  |  |  | inhibition [1]: 34%; IC50 (Peptide deformylase): 30 nM; inhibition [2]: 1%; inhibition [3]: 72%
CN[C@@H](CC(C)C)C(=O)N[C@H]1C(=O)N[C@@H](CC(N)=O)C(=O)N[C@H]2C(=O)N[C@H]3C(=O)N[C@H](C(=O)N[C@@H](C(=O)O)c4cc(O)cc(O)c4-c4cc3ccc4O)[C@H](O)c3ccc(c(Cl)c3)Oc3cc2cc(c3O[C@H]2O[C@@H](CO)[C@H](O)[C@@H](O)[C@@H]2O[C@@H]2C[C@@](C)(N)[C@@H](O)[C@@H](C)O2)Oc2ccc(cc2Cl)[C@H]1O | > 50 µg/mL | > 50 µg/mL | 0.8 µg/mL (≈ 0.552 µM) | > 50 µg/mL | 3.1 µg/mL (≈ 2.14 µM) | > 50 µg/mL | 
CC(C)(C)[C@H](NC(=O)[C@H](CC1CCCC1)CN(O)C=O)C(=O)N1CCC(NCc2cc(F)c(F)cc2F)CC1 | 0.8 µg/mL (≈ 1.44 µM) |  | 0.4 µg/mL (≈ 0.721 µM) |  | 1.6 µg/mL (≈ 2.88 µM) | 0.8 µg/mL (≈ 1.44 µM) | inhibition [1]: 51%; IC50 (Peptide deformylase): 30 nM; inhibition [2]: 20%; clearance [7]: 19 mL/min/kg; Tmax [8]: 30 min; ED50 (Staphylococcus aureus [9]): 16.6 mg/kg; half-life [10]: 63 min; ED50 (Streptococcus pneumoniae [11]): 3 mg/kg; inhibition [3]: 78%; Vd [12]: 1.71 L/kg; inhibition [13]: -3%; bioavailability [14]: 95.8%; ED50 (Enterococcus faecium [15]): 13.3 mg/kg
COc1ccc(CNC2CCN(C(=O)[C@@H](NC(=O)[C@H](CC3CCCC3)CN(O)C=O)C(C)(C)C)CC2)c(OC)c1 | 3.1 µg/mL (≈ 5.53 µM) |  | 0.8 µg/mL (≈ 1.43 µM) |  | 25 µg/mL (≈ 44.6 µM) | 6.3 µg/mL (≈ 11.2 µM) | 
CC(C)(C)[C@H](NC(=O)[C@H](CC1CCCC1)CN(O)C=O)C(=O)N1CCC(NCc2ccc(O)cc2)CC1 | 50 µg/mL (≈ 96.8 µM) |  | 3.1 µg/mL (≈ 6 µM) |  | > 50 µg/mL | > 50 µg/mL | 
COc1ccc(CNC2CCN(C(=O)[C@@H](NC(=O)[C@H](CC3CCCC3)CN(O)C=O)C(C)(C)C)CC2)cc1 | 1.6 µg/mL (≈ 3.01 µM) |  | 0.8 µg/mL (≈ 1.51 µM) |  | 12.5 µg/mL (≈ 23.6 µM) | 6.3 µg/mL (≈ 11.9 µM) | 
Cc1ccc(CNC2CCN(C(=O)[C@@H](NC(=O)[C@H](CC3CCCC3)CN(O)C=O)C(C)(C)C)CC2)cc1 | 0.4 µg/mL (≈ 0.777 µM) |  | 0.4 µg/mL (≈ 0.777 µM) |  | 6.3 µg/mL (≈ 12.2 µM) | 3.1 µg/mL (≈ 6.02 µM) | 
CC(C)(C)[C@H](NC(=O)[C@H](CC1CCCC1)CN(O)C=O)C(=O)N1CCC(N)CC1 | > 50 µg/mL | > 50 µg/mL | 1.6 µg/mL (≈ 3.9 µM) | > 50 µg/mL | > 50 µg/mL | 50 µg/mL (≈ 122 µM) | 
CC(=O)NC[C@H]1CN(c2ccc(N3CCOCC3)c(F)c2)C(=O)O1 [LINEZOLID] | 1.6 µg/mL (≈ 4.74 µM) | > 50 µg/mL | 0.8 µg/mL (≈ 2.37 µM) | > 50 µg/mL | 1.6 µg/mL (≈ 4.74 µM) | 0.8 µg/mL (≈ 2.37 µM) | ED50 (Staphylococcus aureus [9]): 5 mg/kg; ED50 (Streptococcus pneumoniae [11]): 1.5 mg/kg; ED50 (Enterococcus faecium [15]): 11.4 mg/kg
CC(C)(C)[C@H](NC(=O)[C@H](CC1CCCC1)CN(O)C=O)C(=O)N1CCC(NCc2ccc(O)c(O)c2)CC1 | > 50 µg/mL |  | 12.5 µg/mL (≈ 23.5 µM) |  | > 50 µg/mL | > 50 µg/mL | 
CC(C)(C)[C@H](NC(=O)[C@H](CC1CCCC1)CN(O)C=O)C(=O)N1CCC(NCc2ccc(C#N)cc2)CC1 | 0.8 µg/mL (≈ 1.52 µM) |  | 0.4 µg/mL (≈ 0.761 µM) |  | 3.1 µg/mL (≈ 5.9 µM) | 0.8 µg/mL (≈ 1.52 µM) | inhibition [1]: 54%; IC50 (Peptide deformylase): 30 nM; inhibition [2]: 19%; clearance [7]: 51.5 mL/min/kg; Tmax [8]: 30 min; half-life [10]: 21.6 min; inhibition [3]: 77%; Vd [12]: 3.49 L/kg; inhibition [13]: -6%; bioavailability [14]: 103%
CC(=O)Nc1ccc(CNC2CCN(C(=O)[C@@H](NC(=O)[C@H](CC3CCCC3)CN(O)C=O)C(C)(C)C)CC2)cc1 | 25 µg/mL (≈ 44.8 µM) |  | 1.6 µg/mL (≈ 2.87 µM) |  | > 50 µg/mL | 12.5 µg/mL (≈ 22.4 µM) | 
CC(C)(C)[C@H](NC(=O)[C@H](CC1CCCC1)CN(O)C=O)C(=O)N1CCC(NCc2ccccn2)CC1 | 12.5 µg/mL (≈ 24.9 µM) | > 50 µg/mL | 1.6 µg/mL (≈ 3.19 µM) | > 50 µg/mL | 25 µg/mL (≈ 49.8 µM) | 12.5 µg/mL (≈ 24.9 µM) | 
